{"data": "Published values of several laboratories", "target": "Ephrin type-B receptor 4 (EPHB4, Homo sapiens, UniProt P54760)"}
{"Structure (SMILES)": "COc1cc(Cl)c(C(=O)N[C@@H](CN[C@H]2CC[C@@H](N)CC2)Cc2ccc(C#N)cc2)cc1-c1ccc(CN[C@H](C)c2ccc(C)cc2)o1", "test": "enzyme activity, inhibitor", "conditions": "1 µM", "measurement": "remaining activity", "value": "91%"}
{"Structure (SMILES)": "CC/C(=N\\NC(=O)NCc1cccc(O)c1)c1ccc(O)c(C)c1O", "test": "enzyme activity, inhibitor", "conditions": "0.1 µM", "measurement": "inhibition", "value": "0.2%"}
{"Structure (SMILES)": "O=C(Nc1cnn(-c2csc(C(=O)NC3COC3)c2)c1)Nc1c(F)cccc1Cl", "test": "enzyme activity, inhibitor", "conditions": "5 µM", "measurement": "remaining activity", "value": "98.1%"}
{"Structure (SMILES)": "O=C1Nc2ccc(Cl)cc2C1=Cc1cc(Cl)c(O)c(Cl)c1", "test": "cell-free assay", "conditions": "0.5 µM", "measurement": "remaining signal", "value": "100%"}
{"Structure (SMILES)": "CCOc1cc(-c2nncn2C)ccc1Nc1ncc2cc(C)nc(NCC(C)(C)C)c2n1", "test": "enzyme activity, inhibitor, FRET", "conditions": "1 µM", "measurement": "inhibition", "value": "< 15%"}
{"Structure (SMILES)": "CN(C)CC#Cc1ccc(OCCCc2sc(N3CCc4cccc(C(=O)Nc5nc6ccccc6s5)c4C3)nc2C(=O)O)c(F)c1", "test": "cell-free assay, competition with immobilised ligand", "conditions": "1 µM", "measurement": "remaining binding", "value": "100%"}
{"Structure (SMILES)": "CCN(CC)c1ccc(C2=NNC(=O)CC2C)cc1[N+](=O)[O-] (stereo not drawn)", "test": "enzyme activity, inhibitor", "conditions": "10 µM", "measurement": "remaining activity", "value": "100%"}
{"Structure (SMILES)": "O=C1NC(=O)c2cc(Nc3ccc(F)cc3)c(Nc3ccc(F)cc3)cc21", "test": "cell-free assay", "conditions": "0.5 µM", "measurement": "remaining signal", "value": "108%"}
{"Structure (SMILES)": "Cc1cnc(NC2CCOCC2)nc1-n1cnc(C(=O)NC(CN)c2cc(F)cc(Cl)c2)c1 (stereo not drawn)", "test": "enzyme activity, inhibitor, radiometric", "conditions": "1 µM", "measurement": "remaining activity", "value": "89%"}
{"Structure (SMILES)": "COc1cc(Nc2cnc(C#N)c(O[C@H](C)CN(C)C)n2)ncc1-c1cnn(C)c1", "test": "enzyme activity, inhibitor, radiometric", "conditions": "1 µM", "measurement": "remaining activity", "value": "96%"}
{"Structure (SMILES)": "C[C@@H](c1cccc(C#N)c1)n1cc(Cl)cc(C(N)=O)c1=N", "test": "cell-free assay, competition with immobilised ligand", "conditions": "1 µM", "measurement": "remaining binding", "value": "96%"}
{"Structure (SMILES)": "CNCc1ccc(-c2cc(-c3nc(-c4ccc(S(=O)(=O)C(C)C)cc4)cnc3N)on2)cc1", "test": "enzyme activity, inhibitor", "conditions": "0.4 µM", "measurement": "inhibition", "value": "0%"}
{"Structure (SMILES)": "CN([C@@H]1CCc2c(CC(=O)O)c3cc(S(C)(=O)=O)ccc3n2C1)S(=O)(=O)c1ccc(F)cc1", "test": "cell-free assay, competition with immobilised ligand", "conditions": "1 µM", "measurement": "remaining binding", "value": "95%"}
{"Structure (SMILES)": "Cc1[nH]c(/C=C2\\C(=O)Nc3ccc(F)cc32)c(C)c1C(=O)N[C@H]1CCN(C(=O)N(C)C)C1", "test": "enzyme activity, inhibitor", "conditions": "0.1 µM", "measurement": "remaining activity", "value": "111%"}
{"Structure (SMILES)": "N#Cc1ccc(Nc2ccc3[nH]c(=O)[nH]c3c2)c(Cl)c1", "test": "cell-free assay, competition with immobilised ligand", "conditions": "1 µM", "measurement": "remaining binding", "value": "98%"}
{"Structure (SMILES)": "Oc1cccc(-c2nc(N3CCOCC3)c3oc4ncccc4c3n2)c1", "test": "enzyme activity, inhibitor", "conditions": "10 µM", "measurement": "remaining activity", "value": "86%"}
{"Structure (SMILES)": "Cc1ccc(C(=O)Nc2ccc(CN3CCN(C)CC3)c(C(F)(F)F)c2)cc1C#Cc1cnc2cccnn12", "test": "cell-free assay", "conditions": "23.5 nM", "measurement": "remaining signal", "value": "92%"}
{"Structure (SMILES)": "COc1cc2ncnc(Nc3ccc(Oc4ccccc4)cc3C)c2cc1OC", "test": "enzyme activity, inhibitor", "conditions": "1 µM", "measurement": "inhibition", "value": "21%"}
{"Structure (SMILES)": "COc1cc(/C=C/C(=O)CC(=O)/C=C/c2ccc(O)c(OC)c2)ccc1O", "test": "enzyme activity, inhibitor", "conditions": "1 µM", "measurement": "activity vs control", "value": "105%"}
{"Structure (SMILES)": "CCCCNc1ncc2c(-c3ccc(F)cc3)nn(C[C@H]3CC[C@H](N)CC3)c2n1", "test": "target engagement in cells, inhibitor, chemoproteomics", "conditions": "20 mM", "measurement": "inhibition", "value": "97.5%"}
{"Structure (SMILES)": "COc1cc2c(Nc3ccc(Br)cc3F)ncnc2cc1OCC1CCN(C)CC1", "test": "cell-free assay", "conditions": "0.5 µM", "measurement": "remaining signal", "value": "13%"}
{"Structure (SMILES)": "Cn1c(=O)n(-c2ccc(C(C)(C)C#N)cc2)c2c3cc(-c4cnc5ccccc5c4)ccc3ncc21", "test": "enzyme activity, inhibitor", "conditions": "10 µM", "measurement": "remaining activity", "value": "99%"}
{"Structure (SMILES)": "CS(=O)(=O)N1CCCC(NC(=O)[C@H](CCC2CCCCC2)NC(=O)c2ccc(CNc3ncnc4c3nnn4-c3ccccc3)cc2)C1 (stereo partly drawn)", "test": "cell-free assay, competition with immobilised ligand", "conditions": "0.1 µM", "measurement": "remaining binding", "value": "96%"}
{"Structure (SMILES)": "COc1cccc2c(NCc3ccccc3)nc(-n3c(N)nc4ccccc43)nc12", "test": "target engagement in cells, inhibitor, chemoproteomics", "conditions": "20 mM", "measurement": "inhibition", "value": "-8.8%"}
{"Structure (SMILES)": "O=C(N[C@H]1CCCCC/C=C\\C2C[C@@]2(C(=O)O)NC(=O)[C@@H]2C[C@@H](Oc3ccncc3)CN2C1=O)OC1CCCC1 (stereo partly drawn)", "test": "cell-free assay, competition with immobilised ligand", "conditions": "1 µM", "measurement": "remaining binding", "value": "100%"}
{"Structure (SMILES)": "Oc1ccc(-c2nc(-c3ccncc3)c(-c3ccc(F)cc3)[nH]2)cc1", "test": "cell-free assay", "conditions": "0.5 µM", "measurement": "remaining signal", "value": "89%"}
{"Structure (SMILES)": "Cc1c[nH]c2nccc(Oc3c(F)cc(Nc4cc(Cl)nc(N)n4)cc3F)c12", "test": "cell-free assay, competition with immobilised ligand", "conditions": "0.1 µM", "measurement": "remaining binding", "value": "100%"}
{"Structure (SMILES)": "C=CC(=O)Nc1cc(Nc2nccc(Nc3cc(Cl)c(F)cc3C(C)(C)O)n2)c(OC)cc1N1CC[C@@H](N(C)C)C1", "test": "enzyme activity, inhibitor", "conditions": "1 µM", "measurement": "inhibition", "value": "7%"}
{"Structure (SMILES)": "CC1=C(C#N)[C@@H](c2ccc3[nH]nc(C)c3c2)C(C#N)=C(c2ccc(Cl)cc2)N1", "test": "cell-free assay, competition with immobilised ligand", "conditions": "1 µM", "measurement": "remaining binding", "value": "100%"}
{"Structure (SMILES)": "CC(C)(C)c1nc(-c2cccc(NS(=O)(=O)c3c(F)cccc3F)c2F)c(-c2ccnc(N)n2)s1", "test": "enzyme activity, inhibitor, radiometric", "conditions": "1 µM", "measurement": "remaining activity", "value": "97%"}
